Results from ChEMBL document CHEMBL1144547, “Synthesis, antimalarial, antileishmanial, antimicrobial, cytotoxicity, and methemoglobin (MetHB) formation activities of new 8-quinolinamines” (Bioorg Med Chem, 2007).
In brackets after ≈: the same amount, converted by molar mass. Activity calls are given as the source filed them. The calls are words filed in the database; no cut-off is given here.

Experiments:
Pichia kudriavzevii = assay: Antifungal activity against Candida krusei ATCC 6258 after 18 to 24 hrs; format: functional, organism-based
Cryptococcus neoformans = assay: Antifungal activity against Cryptococcus neoformans ATCC 90113 after 68 to 72 hrs; format: functional, organism-based
Nakaseomyces glabratus = assay: Antifungal activity against Candida glabrata ATCC 90030 after 18 to 24 hrs; format: functional, organism-based
Leishmania donovani = assay: Antileishmanial activity against Leishmania donovani promastigotes by Alamar blue assay; format: functional, organism-based
Candida albicans [1] = assay: Antifungal activity against Candida albicans ATCC 90028 after 18 to 24 hrs; format: functional, organism-based
Plasmodium falciparum [2] = assay: Antimalarial activity against chloroquine-sensitive Plasmodium falciparum D6; format: functional, organism-based
[3] = Selectivity index, Ratio of IC50 in Vero cells to IC50 in chloroquine-sensitive Plasmodium falciparum D6; format: functional
Plasmodium falciparum [4] = assay: Antimalarial activity against chloroquine-resistant Plasmodium falciparum W2; format: functional, organism-based
[5] = Selectivity index, Ratio of IC50 in Vero cells to IC50 in chloroquine-resistant Plasmodium falciparum W2; format: functional
Candida albicans [6] = assay: Antifungal activity against Candida albicans ATCC 90028 at 20 ug/mL after 18 to 24 hrs; format: functional, organism-based
[7] = Methemoglobin toxicity in human erythrocytes incubated with mouse liver microsomes assessed as MetHb formation at 20 ug/mL by biotransformation linked assay; set-up: species or system Erythrocyte, Microsome
Method in brief: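 Compound at 20 µg/mL co-incubated 1 h at 37 °C, shaking, with mouse liver microsomes (500 µg protein), human erythrocytes (50% hematocrit suspension), NADPH-regenerating system, KCl, in 100 mM potassium phosphate pH 7.4; cells pelleted, lysed in Triton X-100 phosphate buffer pH 7.8; MetHb relative to total Hb by Evelyn–Malloy spectrophotometry; % versus vehicle control.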

Plasmodium berghei = assay: Antimalarial activity as parasite elimination against Plasmodium berghei in mice (Mus musculus) at 100 mg/kg/day peroral dose over 4 days; format: functional, organism-based
Method in brief: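 Mice, 6 per group, infected with drug-sensitive P. berghei; oral dosing on days 0–3 post infection (×4); vehicle-only and chloroquine 10 mg/kg/day×4 oral controls. Curative means no parasites and survival to day D+60; suppressive means negative parasitaemia to D+7.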

Vero = assay: Cytotoxicity against Vero cells upto 23.8 ng/ml by neutral red assay; format: cell-based; conditions: chlorocebus sabaeus, in the assay text read “23.8 µg/ml” for “23.8 ng/ml”
Method in brief: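 Vero monkey kidney fibroblasts (ATCC), neutral red uptake read-out; compounds tested up to a highest concentration of 23.8 µg/mL.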

C[C@@H]1[C@H](O)[C@@H](C)/C=C/C=C/C=C/C=C/C=C/C=C/C=C/[C@H](O[C@@H]2O[C@H](C)[C@@H](O)[C@H](N)[C@@H]2O)C[C@@H]2O[C@](O)(C[C@@H](O)C[C@@H](O)[C@H](O)CC[C@@H](O)C[C@@H](O)CC(=O)O[C@H]1C)C[C@H](O)[C@H]2C(=O)O [AMPHOTERICIN B]
IC50 (Pichia kudriavzevii): 0.6 µg/mL (≈ 0.649 µM)
IC50 (Cryptococcus neoformans): 0.75 µg/mL (≈ 0.812 µM)
MFC (Cryptococcus neoformans): 1.5 µg/mL (≈ 1.62 µM)
IC50 (Nakaseomyces glabratus): 0.07 µg/mL (≈ 0.0758 µM)
MFC (Nakaseomyces glabratus): 0.625 µg/mL (≈ 0.676 µM)
MIC (Nakaseomyces glabratus): 0.31 µg/mL (≈ 0.335 µM)
IC90 (Leishmania donovani): 0.35 µg/mL (≈ 0.379 µM)
IC50 (Candida albicans [1]): 0.25 µg/mL (≈ 0.271 µM)

C[C@@H]1CC[C@H]2[C@@H](C)C(=O)O[C@@H]3O[C@@]4(C)CC[C@@H]1[C@]32OO4 [ARTEMISININ]
IC50 (Plasmodium falciparum [2]): 0.0152 µg/mL (≈ 0.0538 µM)
Selectivity index [3]: 1565
IC50 (Plasmodium falciparum [4]): 0.009 µg/mL (≈ 0.0319 µM)
Selectivity index [5]: 2644

N=C(N)c1ccc(OCCCCCOc2ccc(C(=N)N)cc2)cc1 [PENTAMIDINE]
IC50 (Leishmania donovani): 1 µg/mL (≈ 2.94 µM)
IC90 (Leishmania donovani): 3.8 µg/mL (≈ 11.2 µM)

COc1cc(NC(C)CCCN)c2ncccc2c1 (stereo not given) [PRIMAQUINE]
Activity (Candida albicans [6]): inactive
Activity [7]: 47.9%
Activity (Leishmania donovani): inactive
IC50 (Leishmania donovani): 19.9 µg/mL (≈ 76.7 µM)
Activity (Plasmodium berghei): inactive
Activity (Vero): Non-toxic
